For six compounds, Activity results are on record in ChEMBL document CHEMBL5038594, “Structural Fine-Tuning of Desmuramylpeptide NOD2 Agonists Defines Their In Vivo Adjuvant Activity” (J Med Chem, 2021).

The source made the active and inactive calls. No cut-off for these calls is given here.

Data set [1] relates to PBMC. Briefly: Immunostimulatory activity in human PBMC cells assessed as increase in LPS-induced IL-8 production at 2 uM incubated for 18 hrs by flow cytometry analysis. The class given is functional, cell-based. The essentials: (§1)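 Human PBMCs from healthy donors, 1 × 10^6 cells/mL in RPMI 1640 with 10% FBS, treated with 2 μM compound or 0.1% DMSO, without or with LPS 10 ng/mL, for 18 h at 37 °C. Supernatant cytokines quantified by cytometric bead array (human inflammatory panel) on a flow cytometer against recombinant standards. Four independent donors. Repeated-measures one-way ANOVA with Dunnett.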

Data set [2] relates to PBMC. As to the kind of experiment: Immunostimulatory activity in human PBMC cells assessed as increase in IL-8 production at 2 uM incubated for 18 hrs by flow cytometry analysis. It is filed as functional, cell-based. The essentials:
as §1
On the technique in general: Flow cytometry measures light scatter and fluorescence of single cells or particles in a stream.

Data set [3] relates to PBMC. Briefly: Immunostimulatory activity in human PBMC cells assessed as increase in LPS-induced TNF-alpha production at 2 uM incubated for 18 hrs by flow cytometry analysis. It is filed as functional, cell-based. In a few lines: as §1
Data set [4] relates to Mus musculus. As to the kind of experiment: Immuno-adjuvant activity in NIH/OlaHsd mouse assessed as increase in ovalbumin specific […] associated IgG2a production in sera at 0.30 micromol administered subcutaneously on day 1 and as booster dose on day 21 with ovalbumin loaded neutral liposomes and measured 1 week post booster dose by ELISA. As to conditions: dose 0.3 µmol, time 28.0 day. The class given is functional, organism-based. The essentials: (§2)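 Groups of 5 female NIH/OlaHsd mice, 2.0–2.5 months old, immunized with ovalbumin-loaded neutral liposomes (10 μg ovalbumin per dose) containing 0.30 μmol adjuvant per dose, plus one booster dose. Serum ovalbumin-specific IgG, IgG1 and IgG2a measured 1 week after the booster. Mean ± SEM of 5 mice.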

The subject of data set [5] is PBMC. As to the kind of experiment: Immunostimulatory activity in human PBMC cells assessed as increase in IL-6 production at 2 uM incubated for 18 hrs by flow cytometry analysis. It is filed as functional, cell-based. In a few lines:
as §1

Data set [6] concerns PBMC. As to the kind of experiment: Immunostimulatory activity in human PBMC cells assessed as increase in TNF-alpha production at 2 uM incubated for 18 hrs by flow cytometry analysis. It is filed as functional, cell-based. In a few lines: as §1
In data set [7] the test system is PBMC. As to the kind of experiment: Immunostimulatory activity in human PBMC cells assessed as increase in IL-1beta production at 2 uM incubated for 18 hrs by flow cytometry analysis. It is filed as functional, cell-based. In a few lines:
as §1

Data set [8] deals with PBMC. As to the kind of experiment: Immunostimulatory activity in human PBMC cells assessed as increase in LPS-induced IL-6 production at 2 uM incubated for 18 hrs by flow cytometry analysis. The class given is functional, cell-based. In a few lines: as §1
The nature of data set [9]: Cytotoxicity against HEK-Blue hNOD2 cells assessed as reduction in metabolic activity at 20 uM incubated for 18 hrs by MTS assay. It is filed as toxicity, cell-based. As to conditions: human, hek-blue hnod2, 18 h. The essentials: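 HEK-Blue NOD2 cells, 40 000 per well, exposed to 20 μM compound or 0.1% DMSO for 18 h at 37 °C, 5% CO2. Metabolic activity measured by MTS (CellTiter 96 AQueous One) reagent. Duplicates, two independent biological replicates.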

Data set [10] relates to PBMC. Briefly: Immunostimulatory activity in human PBMC cells assessed as increase in LPS-induced IL-1beta production at 2 uM incubated for 18 hrs by flow cytometry analysis. It is filed as functional, cell-based. The essentials: as §1
In data set [11] the target is T1, Nucleotide-binding oligomerization domain-containing protein 1 (Homo sapiens) (UniProt Q9Y239).
T1 sequence (whole entry): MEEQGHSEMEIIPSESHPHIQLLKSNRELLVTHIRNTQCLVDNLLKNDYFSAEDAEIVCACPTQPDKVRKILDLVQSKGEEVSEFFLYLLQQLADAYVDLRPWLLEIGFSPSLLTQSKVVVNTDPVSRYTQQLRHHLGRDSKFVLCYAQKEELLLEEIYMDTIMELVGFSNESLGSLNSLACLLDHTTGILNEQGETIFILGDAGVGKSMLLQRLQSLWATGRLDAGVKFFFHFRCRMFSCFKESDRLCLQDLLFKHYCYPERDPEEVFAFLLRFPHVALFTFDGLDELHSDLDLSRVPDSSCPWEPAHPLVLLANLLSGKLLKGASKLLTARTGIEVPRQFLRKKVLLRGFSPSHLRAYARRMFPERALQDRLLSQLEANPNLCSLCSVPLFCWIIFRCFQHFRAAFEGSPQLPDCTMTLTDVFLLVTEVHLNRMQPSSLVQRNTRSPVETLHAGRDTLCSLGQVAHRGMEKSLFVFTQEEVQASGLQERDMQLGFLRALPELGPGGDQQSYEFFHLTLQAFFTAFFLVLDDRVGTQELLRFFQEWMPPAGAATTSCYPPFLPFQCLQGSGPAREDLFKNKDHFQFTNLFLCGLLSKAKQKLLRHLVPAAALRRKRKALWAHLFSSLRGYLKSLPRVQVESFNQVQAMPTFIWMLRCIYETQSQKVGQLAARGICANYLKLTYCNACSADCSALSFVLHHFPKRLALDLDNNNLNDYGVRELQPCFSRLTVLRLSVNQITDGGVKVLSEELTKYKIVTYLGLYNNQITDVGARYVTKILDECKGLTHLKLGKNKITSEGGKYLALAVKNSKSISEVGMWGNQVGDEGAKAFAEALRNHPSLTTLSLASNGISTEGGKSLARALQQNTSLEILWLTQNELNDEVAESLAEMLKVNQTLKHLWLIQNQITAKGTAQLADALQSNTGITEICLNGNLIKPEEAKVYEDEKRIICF
As to the kind of experiment: Agonist activity at NOD1 in HEK-Blue hNOD2 cells assessed as increase in NFkappaB transactivation-mediated SEAP activity measured after 18 hrs by spectrophotometric method. It is filed as cell-based. As to conditions: HEK-Blue hNOD1, in the assay text read “HEK-Blue hNOD1 cells” for “HEK-Blue hNOD2 cells”. In a few lines:
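Counter-screen in HEK-Blue NOD1 cells (HEK293 stably expressing human NOD1 plus an NF-κB-inducible SEAP reporter), seeded at 2.5 × 10^5 cells/mL in HEK-Blue detection medium. Compounds at 2 μM versus 0.1% DMSO vehicle, 18 h at 37 °C, 5% CO2. SEAP read as absorbance at 630 nm. Duplicates, at least two independent experiments.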

The subject of data set [12] is BMDC. As to the kind of experiment: Induction of mouse BMDC-mediated ovalbumin specific CD4+ T cell activation assessed as increase in TNF-alpha production at 10 uM incubated for 72 hrs by flow cytometric analysis. The class given is functional, cell-based. The essentials: (§3)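 BMDCs from C57BL/6 mouse tibia (7 days in GM-CSF 20 ng/mL, >90% CD11c+) pulsed 18 h with compound (1 or 10 μM) plus ovalbumin 50 μg/mL, then washed. They were cocultured 72 h with CFSE-labelled naive OT-II CD4+ T cells. CD25+/CFSE-low fraction of live Thy1.2+CD4+ cells read by flow cytometry; supernatant cytokines also measured. Duplicates of two independent experiments.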

Data set [13] concerns BMDC. As to the kind of experiment: Induction of mouse BMDC-mediated ovalbumin specific CD4+ T cell activation assessed as increase in IL-2 production at 10 uM incubated for 72 hrs by flow cytometric analysis. It is filed as functional, cell-based. The essentials: as §3
The subject of data set [14] is BMDC. Briefly: Induction of mouse BMDC-mediated ovalbumin specific CD4+ T cell activation assessed as increase in IFN-gamma production at 10 uM incubated for 72 hrs by flow cytometric analysis. The class given is functional, cell-based. In a few lines: as §3
The test system of data set [15] is BMDC. Briefly: Induction of mouse BMDC-mediated ovalbumin specific CD4+ T cell activation assessed as increase in IL-17A production at 10 uM incubated for 72 hrs by flow cytometric analysis. The class given is functional, cell-based. The essentials:
as §3

In data set [16] the test system is BMDC. As to the kind of experiment: Induction of mouse BMDC-mediated ovalbumin specific CD4+ T cell activation assessed as increase in CD25 expression at 10 uM incubated for 72 hrs by CFSE staining based flow cytometric analysis. It is filed as functional. In a few lines:
as §3

Data set [17] has as its system BMDC. As to the kind of experiment: Induction of mouse BMDC-mediated ovalbumin specific CD4+ T cell activation assessed as increase in CD25 expression at 1 uM incubated for 72 hrs by CFSE staining based flow cytometric analysis. It is filed as functional. The essentials: as §3
The test system of data set [18] is BMDC. As to the kind of experiment: Induction of mouse BMDC-mediated ovalbumin specific CD4+ T cell activation assessed as increase in IL-6 production at 10 uM incubated for 72 hrs by flow cytometric analysis. The class given is functional, cell-based. In a few lines:
as §3

Data set [19] deals with Mus musculus. Briefly: Immuno-adjuvant activity in NIH/OlaHsd mouse assessed as increase in ovalbumin specific IgG production in sera at 0.30 micromol administered subcutaneously on day 1 and as booster dose on day 21 with ovalbumin loaded neutral liposomes and measured 1 week post booster dose by ELISA. The class given is functional, organism-based. As to conditions: dose 0.3 µmol, time 28.0 day. In a few lines: as §2
For orientation: In an ELISA, binding on a coated surface is turned into a signal by an enzyme label.

Data set [20] relates to Mus musculus. Briefly: Immuno-adjuvant activity in NIH/OlaHsd mouse assessed as increase in ovalbumin specific […] associated IgG1 production in sera at 0.30 micromol administered subcutaneously on day 1 and as booster dose on day 21 with ovalbumin loaded neutral liposomes and measured 1 week post booster dose by ELISA. It is filed as functional, organism-based. Particulars: dose 0.3 µmol, time 28.0 day. The essentials:
as §2

Data set [21] concerns Mus musculus. As to the kind of experiment: Immuno-adjuvant activity in NIH/OlaHsd mouse assessed as increase in ovalbumin specific […] associated IgG1 production in sera at 0.15 micromol administered subcutaneously on day 1 and as booster dose on day 21 and 28 with ovalbumin loaded liposomes by ELISA. The class given is functional, organism-based. Particulars: dose 0.15 µmol, time 28.0 day. In a few lines: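 Groups of 5 female NIH/OlaHsd mice, 2.0–2.5 months old, immunized with ovalbumin-loaded liposomes (10 μg ovalbumin per dose) containing 0.15 μmol adjuvant per dose. Liposomes were neutral (PC–cholesterol 7:5), anionic (PC–cholesterol–dicetylphosphate 7:5:1) or mannosylated (PC–cholesterol–mannose-PEG-PA 7:5:0.5). Serum ovalbumin-specific IgG, IgG1 and IgG2a measured 1 week after the second booster. Mean ± SEM.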

For the compound `CCCCCCCCCCCC(=O)Oc1ccc(/C=C/C(=O)NCC(=O)N[C@H](C(=O)N[C@H](CCC(=O)OCC)C(=O)OCC)C(C)C)cc1OC`, the result with PBMC [1], in the data set with PBMC [2], in the data set on PBMC [3], with PBMC [5], in the data set on PBMC [6] and with PBMC [7] was Active. For the same compound, the result with PBMC [8] and with PBMC [10] was Active. For the same compound, the result (in the data set with Mus musculus [4]; in [11]) was inactive. Further, the Activity result in [9] is listed as “Non-Toxic”.

As for `COc1cc(/C=C/C(=O)NCC(=O)N[C@H](C(=O)N[C@H](CCC(=O)OC2CCCC2)C(=O)OC2CCCC2)C(C)C)ccc1O`, the outcome in the data set on PBMC [1], in the data set on PBMC [2], in the data set with PBMC [3], with BMDC [12], in the data set on BMDC [13] and with BMDC [14] was Active. The outcome with BMDC [15], with BMDC [16], in the data set with PBMC [5], in the data set with BMDC [17], with PBMC [6] and in the data set with BMDC [18] was Active. Further, the result with PBMC [7], in the data set with PBMC [8] and with PBMC [10] was Active. For the same compound, the outcome (with Mus musculus [4]; in the data set with Mus musculus [19]; in [11]) was inactive. In addition, in [9], the Activity entry was “Non-Toxic”.

Regarding `CCOC(=O)CC[C@@H](NC(=O)[C@@H](NC(=O)CNC(=O)/C=C/c1ccc(O)c(OC)c1)C(C)C)C(=O)OCC`, the result in the data set with Mus musculus [20] and in the data set on Mus musculus [19] was Active. For the same compound, the Activity result in [9] is listed as “Non-Toxic”. The outcome in [11] was inactive.

As to `CC(=O)N[C@H]1C(O)O[C@H](CO)[C@@H](O)[C@@H]1O[C@H](C)C(=O)N[C@@H](C)C(=O)N[C@H](CCC(=O)O)C(N)=O` (stereo partly specified) [MURAMYL DIPEPTIDE], the result with PBMC [1], in the data set on PBMC [2], with PBMC [3], in the data set with Mus musculus [21], with PBMC [5] and in the data set on PBMC [6] was Active. For the same compound, the outcome in the data set on PBMC [7], with PBMC [8] and with PBMC [10] was Active. For the same compound, the Activity result in [9] is “Non-Toxic”. Besides, the outcome in data set [11] was inactive.

As to `CCCCCCCCCCCCCCCCCC(=O)Oc1ccc(/C=C/C(=O)NCC(=O)N[C@H](C(=O)N[C@H](CCC(=O)OCC)C(=O)OCC)[C@@H](C)O)cc1OC`, the outcome with PBMC [1], in the data set with PBMC [3], in the data set with PBMC [8] and in the data set on PBMC [10] was Active. Besides, the result (in the data set on PBMC [2]; in the data set on PBMC [5]; with PBMC [6]; in the data set with Mus musculus [20]; in the data set with PBMC [7]; in data set [11]) was inactive. Further, the Activity result in data set [9] is “Non-Toxic”.

Consider `CCOC(=O)CC[C@@H](NC(=O)[C@@H](NC(=O)CNC(=O)/C=C/c1ccc(OC(C)=O)c(OC)c1)C(C)C)C(=O)OCC`, for which the result in the data set with PBMC [1], in the data set with PBMC [2], in the data set on PBMC [3], with PBMC [5], with PBMC [6] and with PBMC [7] was Active. In addition, the result in the data set on PBMC [8] and with PBMC [10] was Active. The Activity result in data set [9] is “Non-Toxic”. In data set [11], the result was inactive.
